In ChEMBL document CHEMBL1154372, “Steroidal sapogenins and glycosides from the rhizomes of Dioscorea bulbifera” (J Nat Prod, 2009) one finds Activity and IC50 data, which are given here for nine compounds.

By pIC50 is commonly meant the negative decadic logarithm of the IC50, by convention in mol/L.

pIC50: −log10 of the molar value. Activity calls are given as the source filed them. No cut-off for these calls is given here.

The subject of the first test is Bel-7402. Put plainly: Cytotoxicity against human Bel7402 cells at 10 uM after 48 hrs by MTT assay. Type of test: functional.
Conditions: not given
The gist of the method: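 Bel-7402 human hepatocellular carcinoma cells were grown in DMEM with 10% fetal calf serum at 37 °C under 5% CO2 and subcultured twice weekly. Cells were seeded at 7500 per well and, after 24 h, compound was added at 10 µM. After 48 h exposure in triplicate, MTT was added, formazan was dissolved in DMSO and absorbance was read at 570 nm. The value is % inhibition.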
In general terms: Tetrazolium dyes change colour on reduction, which living cells bring about.
With `C[C@@H]1[C@@]2(CC[C@@](C)(CO)O2)O[C@H]2C[C@H]3[C@@H]4C=CC5=CC(=O)CC[C@]5(C)[C@H]4CC[C@]3(C)[C@]21O`, the outcome was inactive.
Still for that read-out and setting: the value for `C[C@@H]1CC[C@@]2(OC1)O[C@H]1C[C@H]3[C@@H]4CCC5=C[C@@H](O[C@@H]6O[C@H](CO)[C@@H](O)[C@H](O[C@@H]7O[C@@H](C)[C@H](O)[C@@H](O)[C@H]7O)[C@H]6O[C@@H]6O[C@@H](C)[C@H](O)[C@@H](O)[C@H]6O)CC[C@]5(C)[C@H]4CC[C@]3(C)[C@@]1(O)[C@@H]2C` was 99.1%; that for `C[C@@H]1[C@@]2(CC[C@@](C)(CO)O2)O[C@H]2C[C@H]3[C@@H]4CCC5=CC(=O)CC[C@]5(C)[C@H]4CC[C@]3(C)[C@]21O` was “inactive”; that for `C[C@@H]1[C@@]2(CC[C@](C)(O)CO2)O[C@H]2C[C@H]3[C@@H]4CCC5=CC(=O)CC[C@]5(C)[C@H]4CC[C@]3(C)[C@]21O` was “inactive”.
`C[C@@H]1O[C@@H](O[C@@H]2[C@@H](O)[C@H](O[C@H]3CC[C@@]4(C)C(=CC[C@@H]5[C@@H]4CC[C@@]4(C)[C@H]5C[C@@H]5O[C@]6(CC[C@](C)(O)CO6)[C@@H](C)[C@@]54O)C3)O[C@H](CO)[C@H]2O)[C@H](O)[C@H](O)[C@H]1O`: the result was inactive.
On the same count and under the same terms, the same measure for `C[C@@H]1CC[C@@]2(OC1)O[C@H]1C[C@H]3[C@@H]4CCC5=CC(=O)CC[C@]5(C)[C@H]4CC[C@]3(C)[C@@]1(O)[C@@H]2C`: “inactive”.
Take `C/C(C(=O)CC[C@@H](C)CO)=C1/C(=O)C[C@H]2[C@@H]3CCC4=C[C@@H](O[C@@H]5O[C@H](CO)[C@@H](O)[C@H](O[C@@H]6O[C@@H](C)[C@H](O)[C@@H](O)[C@H]6O)[C@H]5O[C@@H]5O[C@@H](C)[C@H](O)[C@@H](O)[C@H]5O)CC[C@]4(C)[C@H]3CC[C@]12C`: the outcome was inactive.
On the same count and under the same terms, the value for `C[C@@H]1O[C@@H](O[C@H]2[C@H](O[C@H]3CC[C@@]4(C)C(=CC[C@@H]5[C@@H]4CC[C@@]4(C)[C@H]5C[C@@H]5O[C@]6(CC[C@](C)(O)CO6)[C@@H](C)[C@@]54O)C3)O[C@H](CO)[C@@H](O)[C@@H]2O[C@@H]2O[C@@H](C)[C@H](O)[C@@H](O)[C@H]2O)[C@H](O)[C@H](O)[C@H]1O` was “inactive”.

The next test concerns SMMC-7721. The test can be described thus: Growth inhibition of human SMMC7721 cells after 48 hrs by MTT assay. Conditions: SMMC-7721, 48 h. The format is functional, cell-based. The essentials:
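SMMC7721 human hepatocellular carcinoma cells were kept in DMEM with 10% fetal calf serum at 37 °C and 5% CO2, and passaged twice weekly to stay in log growth. After 24 h at 7500 cells per well, compounds were added at various concentrations for 48 h, in triplicate. Viability was read as MTT formazan dissolved in DMSO, at 570 nm. IC50 determined; 10-hydroxycamptothecin served as positive control.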
With `C[C@@H]1CC[C@@]2(OC1)O[C@H]1C[C@H]3[C@@H]4CCC5=C[C@@H](O[C@@H]6O[C@H](CO)[C@@H](O)[C@H](O[C@@H]7O[C@@H](C)[C@H](O)[C@@H](O)[C@H]7O)[C@H]6O[C@@H]6O[C@@H](C)[C@H](O)[C@@H](O)[C@H]6O)CC[C@]5(C)[C@H]4CC[C@]3(C)[C@@]1(O)[C@@H]2C`, the negative logarithm of the IC50 (pIC50) was 5.34.
The same measure, in the same setting: the same measure for `CC[C@@]1(O)C(=O)OCc2c1cc1n(c2=O)Cc2cc3cc(O)ccc3nc2-1` [HYDROXYCAMPTOTHECIN]: 6.85.
